Results from ChEMBL document CHEMBL1157825, “1-(2-Ethoxyethyl)-1H-pyrazolo[4,3-d]pyrimidines as potent phosphodiesterase 5 (PDE5) inhibitors” (Bioorg Med Chem Lett, 2010).

assay: Volume of distribution at steady state in Beagle dog at 0.2 to 0.5 mg/kg, iv; format: ADME, organism-based, Canis lupus familiaris; parameters: dose 0.2-0.5 mg/kg, route intravenous; conditions: in vivo, read-out: Vdss
Outline: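 Single IV dose of 0.2–0.5 mpk given to 10 kg beagles. Half-life reported in h, clearance in mL/min/kg and Vdss in L/kg.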

| Vd [L/kg] | SMILES |
| --- | --- |
| 11.4 | CCOCCn1nc(CC)c2nc(N3CCN(C)CC3)nc(Nc3cc(C)ccn3)c21 |
| 3.8 | CCOCCn1nc(CC)c2nc(N3CCC(C(=O)O)CC3)nc(Nc3cc(C)ccn3)c21 |
| 50.4 | CCOCCn1nc(CC)c2nc(N3CCC(N)CC3)nc(Nc3cc(C)ccn3)c21 |
